ChEMBL document CHEMBL2176957, “Discovery of a novel noniminosugar acid α glucosidase chaperone series” (J Med Chem, 2012)
pIC50: −log10 of the molar value. Converted amounts (≈) assume the structure as drawn. The source made the active and inactive calls. No cut-off for these calls is given here.

Experiments:
Caco-2 [1] = experiment: Permeability from apical to basolateral side of human Caco2 cells
[2] = Cytotoxicity in human F2845 cells assessed as cell viability at 1 to 5 uM after 5 days confocal laser-scanning microscopic analysis; assay type: cell-based; settings: f2845, 120 h
Summary of the method: (§1)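 Primary wild-type dermal fibroblasts and patient-derived Pompe fibroblasts (passage 7) grown on chamber slides and exposed to compound for 5 or 6 days. Viability judged from the cultures examined by immunostaining and confocal microscopy.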

[3] = target: T1, Lysosomal alpha-glucosidase (Homo sapiens, UniProt P10253); experiment: Increase in GAA activity in human wild type skin fibroblasts incubated for 5 days by fluorescence assay relative to vehicle-treated control
Summary of the method: (§2)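 Fibroblasts seeded at 5,000 cells/well and treated 5 days, with media and compound renewed on day 3. Assayed directly or after PBS wash and 18 h or 40 h in compound-free medium. Cells were incubated 2 h at 37 °C in pH 4.0 citrate/phosphate buffer with 3 mM 4-MUG and acarbose, then stopped at pH 10. Background subtracted, normalized to vehicle (100%); triplicate, mean ±SD.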

[4] = target: T1, Lysosomal alpha-glucosidase; experiment: Increase in translocation of GAA to lysosomes in human F2845 cells at 1 to 5 uM after 5 days by confocal laser-scanning microscopic analysis; assay type: cell-based
Summary of the method: (§3)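 Wild-type primary dermal fibroblasts or Pompe patient fibroblasts (F3248, F0833, F2845; low passage) treated with compound for 5 or 6 days. Fixed in 3% paraformaldehyde, permeabilized with 0.1% Triton X-100, blocked, stained with mouse anti-GAA (Alexa-488) and goat anti-cathepsin D (Alexa-555), DAPI counterstain. Confocal images taken at fixed laser settings; percentage of cells with lysosomal GAA co-localization scored.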

[5] = Cytotoxicity in human F2845 cells at 10 to 20 uM after 6 days by confocal laser-scanning microscopic analysis; assay type: cell-based; settings: f2845, 144 h; summary of the method: as §1
[6] = target: T1, Lysosomal alpha-glucosidase; experiment: Increase in GAA activity in human wild type skin fibroblasts incubated for 5 days followed by 18 to 40 hrs wash out by fluorescence assay relative to vehicle-treated control; summary of the method: as §2
Caco-2 [7] = experiment: Efflux ratio from basolateral to apical side to apical to basolateral side of human Caco2 cells; assay type: ADME, cell-based
[8] = target: T1, Lysosomal alpha-glucosidase; experiment: Inhibition of human recombinant GAA assessed as hydrolysis of bovine liver glycogen by Amplex red oxidase assay
Summary of the method: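 Recombinant human GAA hydrolysing bovine liver glycogen as the native substrate. Released glucose was detected with an Amplex Red glucose oxidase coupled reaction, read as fluorescence on a plate reader.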

[9] = Cytotoxicity in human wild type skin fibroblasts assessed as cell viability at 1 to 5 uM after 5 days by confocal laser-scanning microscopic analysis; settings: skin fibroblast, 120 h; summary of the method: as §1
[10] = Cytotoxicity in human wild type skin fibroblasts at 10 to 20 uM after 6 days by confocal laser-scanning microscopic analysis; settings: skin fibroblast, 144 h; summary of the method: as §1
[11] = target: T1, Lysosomal alpha-glucosidase; experiment: Inhibition of wild type recombinant GAA preincubated for 5 mins measured after 45 mins using blue-shifted dye by fluorescence assay; settings: read-out: IC50
[12] = target: T1, Lysosomal alpha-glucosidase; experiment: Ratio of Kd for wild type recombinant NT-495 labelled GAA to IC50 for wild type recombinant GAA (unknown origin
[13] = target: T1, Lysosomal alpha-glucosidase; experiment: Binding affinity at wild type recombinant GAA assessed as rise in melting temperature of protein using SYPRO Orange dye by fluorescence assay
Summary of the method: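 Thermal shift of recombinant wild-type GAA (1 μM) with SYPRO Orange (5×) in 50 mM citrate buffer pH 5.0 with 100 mM KCl, 10 mM NaCl, 1 mM MgCl2. Six-point compound series, 0.82–200 μM final, 2% DMSO, DMSO controls. Heated 20 to 95 °C at 4.8 °C/s; fluorescence ex 498/em 580 nm; Tm calculated from the melt curve.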

[14] = target: T1, Lysosomal alpha-glucosidase; experiment: Increase in GAA activity in human F2845 cells incubated for 5 days followed by 18 to 40 hrs wash out by fluorescence assay relative to vehicle-treated control; assay type: cell-based; summary of the method: as §2
[15] = Inhibition of alpha-galactosidase
Caco-2 [16] = experiment: Permeability from basolateral to apical side of human Caco2 cells
[17] = Aqueous solubility in PBS buffer
Liver = experiment: Half life in mouse liver microsomes
[18] = target: T1, Lysosomal alpha-glucosidase; experiment: Binding affinity at wild type recombinant GAA assessed as thermostabilization of protein at 50 uM incubated at 66 degC for 60 mins
Summary of the method: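 GAA incubated at 66 °C for 60 min with compound at 50 μM, compared with room-temperature incubation. Residual enzymatic activity read out and expressed as the ratio of heated to room-temperature activity; DMSO controls run in duplicate.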

[19] = target: T1, Lysosomal alpha-glucosidase; experiment: Inhibition of wild type recombinant GAA preincubated for 5 mins measured after 45 mins using red-shifted dye by fluorescence assay; settings: read-out: IC50
[20] = target: T2, Lysosomal acid glucosylceramidase (Homo sapiens) (UniProt P04062); experiment: Inhibition of glucocerebrosidase
T2 sequence (whole entry): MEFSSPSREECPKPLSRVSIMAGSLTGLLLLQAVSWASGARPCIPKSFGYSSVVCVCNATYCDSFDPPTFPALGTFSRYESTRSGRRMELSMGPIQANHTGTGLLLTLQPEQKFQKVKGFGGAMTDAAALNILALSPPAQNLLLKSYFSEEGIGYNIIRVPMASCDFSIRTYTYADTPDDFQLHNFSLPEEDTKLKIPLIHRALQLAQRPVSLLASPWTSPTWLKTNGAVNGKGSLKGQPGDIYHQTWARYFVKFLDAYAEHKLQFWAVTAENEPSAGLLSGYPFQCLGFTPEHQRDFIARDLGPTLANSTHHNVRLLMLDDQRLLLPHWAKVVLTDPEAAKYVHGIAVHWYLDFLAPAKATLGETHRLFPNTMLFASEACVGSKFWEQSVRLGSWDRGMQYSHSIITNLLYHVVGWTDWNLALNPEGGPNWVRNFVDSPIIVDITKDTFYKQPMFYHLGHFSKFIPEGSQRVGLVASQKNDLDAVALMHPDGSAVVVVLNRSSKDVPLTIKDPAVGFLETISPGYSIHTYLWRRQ

[21] = target: T1, Lysosomal alpha-glucosidase; experiment: Increase in translocation of GAA to lysosomes in human wild type skin fibroblasts at 1 to 5 uM after 5 days by confocal laser-scanning microscopic analysis; summary of the method: as §3
[22] = target: T1, Lysosomal alpha-glucosidase; experiment: Increase in GAA activity in human F2845 cells incubated for 5 days by fluorescence assay relative to vehicle-treated control; assay type: cell-based; summary of the method: as §2

Papp (Caco-2 [1]): 14.6 ×10⁻⁶ cm/s
Activity [3]: Active
Activity [4]: inactive
Activity [6]: Active
Ratio (Caco-2 [7]): 1.9
INH [8]: 330 nM
pIC50 [11]: 6.12
Ratio [12]: 20
Activity [13]: Active
Activity [14]: Active
inhibition [15]: Active
Papp (Caco-2 [16]): 27.1 ×10⁻⁶ cm/s
solubility [17]: 7.9 µM (≈ 3.16 µg/mL)
t1/2 (Liver): > 1 h
Activity [18]: Active
pIC50 [19]: 6.03
inhibition [20]: Active
Activity [21]: inactive
Activity [22]: Active
SMILES: CC(=O)c1ccc(N2CCN(S(=O)(=O)c3ccc4c(c3)CC(=O)N4)CC2)cc1
Activity [2]: Non-toxic
Activity [5]: Toxic
Activity [9]: Non-toxic
Activity [10]: Toxic
